Calls of active or inactive are those of the source. The calls are words filed in the database; no cut-off is given here.
How the values were obtained:
[1] = Antifibrotic activity against human LX2 cells assessed as reduction in cell growth measured after 48 hrs by MTT assay; format: functional, cell-based; details: LX-2, 48 h
How it was run: (§1)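 Cells grown at 37 °C in 5% CO2. MCF-7, A549 and HT-29 cells were kept in RPMI 1640 with 10% FBS and pen/strep. HepG2, A375, NRK-49F and LX-2 cells were kept in high-glucose DMEM with 10% FBS and pen/strep. HLF-1 cells were kept in DMEM/F-12 (1:1) with 10% FBS. Cells seeded for exponential growth, exposed to a concentration range for 48 h, then MTT added for 4 h at 37 °C. Formazan dissolved in DMSO, absorbance read at 490 nm, IC50 fitted.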

HepG2 = test: Antiproliferative activity against human HepG2 cells assessed as reduction in cell growth measured after 48 hrs by MTT assay; format: functional, cell-based; details: HepG2, 48 h; how it was run: as §1
HT-29 = test: Antiproliferative activity against human HT-29 cells assessed as reduction in cell growth measured after 48 hrs by MTT assay; format: functional, cell-based; details: HT-29, 48 h; how it was run: as §1
A-375 [2] = test: Antiproliferative activity against human A375 cells assessed as reduction in cell growth measured after 48 hrs by MTT assay; format: functional, cell-based; details: A-375, 48 h; how it was run: as §1
MCF7 = test: Antiproliferative activity against human MCF7 cells assessed as reduction in cell growth measured after 48 hrs by MTT assay; format: functional, cell-based; details: MCF7, 48 h; how it was run: as §1
NRK-49F = test: Antifibrotic activity against rat NRK-49F cells assessed as reduction in cell growth measured after 48 hrs by MTT assay; format: functional, cell-based; how it was run: as §1
[3] = target: T1, Bromodomain-containing protein 4 (Homo sapiens, UniProt O60885); test: Inhibition of biotinylated H4 K5,8,12,16Ac peptide binding to GST-tagged BRD4 bromodomain2 (unknown origin) at 100 uM measured after 60 mins by AlphaScreen assay relative to control
How it was run: (§2)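 AlphaScreen proximity assay measuring binding of the tetra-acetylated (K5,8,12,16Ac) biotinylated histone H4 peptide to recombinant BRD4 BD1 or BD2. Buffer was 50 mM HEPES with BSA, at 1% DMSO in the 10X compound dilutions. Compound, bromodomain, peptide and histidine-conjugated acceptor beads were incubated 60 min at room temperature. Streptavidin donor beads were then added for 30 min in the dark, and the endpoint Alpha signal read. Inhibition taken at 100 µM, mean of three independent experiments.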

[4] = target: T1, Bromodomain-containing protein 4; test: Inhibition of biotinylated H4 K5,8,12,16Ac peptide binding to GST-tagged BRD4 bromodomain1 (unknown origin) measured after 60 mins by AlphaScreen assay
[5] = Antifibrotic activity against human HLF1 cells assessed as reduction in cell growth measured after 48 hrs by MTT assay; format: functional, cell-based; details: HLF1, 48 h; how it was run: as §1
A549 = test: Antiproliferative activity against human A549 cells assessed as reduction in cell growth measured after 48 hrs by MTT assay; format: functional, cell-based; details: A549, 48 h; how it was run: as §1
[6] = target: T1, Bromodomain-containing protein 4; test: Inhibition of biotinylated H4 K5,8,12,16Ac peptide binding to GST-tagged BRD4 bromodomain1 (unknown origin) at 100 uM measured after 60 mins by AlphaScreen assay relative to control; how it was run: as §2
L02 = test: Cytotoxicity against human LO2 cells assessed as reduction in cell growth measured after 24 hrs by MTT assay; format: cell-based; details: L02, 24 h
A-375 [7] = test: Induction of apoptosis in human A375 cells at 10 uM measured after 24 hrs by Annexin V-FITC/propidium iodide staining based fluorescence microscopic analysis; format: functional, cell-based
[8] = target: T1, Bromodomain-containing protein 4; test: Inhibition of BRD4 in human HLF1 cells assessed as reduction in collagen-1 protein expression measured after 24 hrs by Western blot analysis; format: cell-based
How it was run: (§3)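 Cells (2.5 × 10^5 per well; A375 for c-Myc, HLF-1 for collagen I) were treated for 24 h and lysed on ice. Lysate was clarified at 12,000g for 15 min at 4 °C and protein measured by BCA. 20–40 µg was run on SDS-PAGE and blotted to PVDF, then blocked in 5% milk. Primary antibodies (c-Myc or collagen I, β-actin loading control) overnight, secondary antibody 1 h, fluorescent detection.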

[9] = target: T1, Bromodomain-containing protein 4; test: Inhibition of BRD4 in human A375 cells assessed as reduction in c-MYC protein expression measured after 24 hrs by Western blot analysis; format: cell-based; how it was run: as §3
[10] = Selectivity index, ratio of IC50 for cytotoxicity against human LO2 cells to IC50 for antifibrotic activity against human LX2 cells
[11] = target: T1, Bromodomain-containing protein 4; test: Inhibition of BRD4 in human HLF1 cells assessed as reduction in collagen-1 mRNA expression at 1 uM measured after 24 hrs by RT-PCR analysis; format: cell-based
How it was run: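 HLF-1 cells (2.5 × 10^5 per well) were treated for 24 h. Total RNA was extracted, reverse-transcribed to cDNA, and collagen I transcript measured by quantitative RT-PCR.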

Cc1noc(C)c1Cn1c(=O)nc(-c2cccc(Cl)c2)c2c3c(sc21)CC(C(C)(C)C)CC3 (centres undefined)
IC50 [1]: 15.3 µM
IC50 (HepG2): 3.6 µM
IC50 (HT-29): 19.7 µM
IC50 (A-375 [2]): 15.9 µM
IC50 (MCF7): 25.7 µM
IC50 (NRK-49F): 8.5 µM
inhibition [3]: 52.3%
IC50 [4]: 3.1 µM
IC50 [5]: 12.8 µM
IC50 (A549): 18.9 µM

COC(=O)c1ccc(-c2nc(=O)n(Cc3c(C)noc3C)c3sc4c(c23)CCC(C(C)(C)C)C4)cc1 (centres undefined)
IC50 [1]: 19.6 µM
IC50 (HepG2): 12.8 µM
IC50 (HT-29): 17.8 µM
IC50 (A-375 [2]): 8.7 µM
IC50 (MCF7): 38.6 µM
IC50 (NRK-49F): 8.1 µM
inhibition [3]: 49.7%
IC50 [4]: 1.5 µM
IC50 [5]: 6.6 µM
IC50 (A549): 19.3 µM

Cc1noc(C)c1Cn1c(=O)nc(-c2ccccc2)c2c3c(sc21)CCCCC3
IC50 [1]: 140 µM
inhibition [6]: 84.4%
inhibition [3]: 81.2%

Cc1noc(C)c1COc1nc(-c2ccc(Cl)c(Cl)c2)c2c3c(sc2n1)CC(C(C)(C)C)CC3 (centres undefined)
IC50 [1]: > 300 µM
inhibition [6]: 32.6%
inhibition [3]: 9.3%

CC(C)(C)C1CCc2c(sc3c2c(-c2ccccc2)nc(=O)n3Cc2ncccn2)C1 (centres undefined)
IC50 [1]: 152 µM
inhibition [6]: 70.4%
inhibition [3]: 66.6%

Cc1noc(C)c1Cn1c(=O)nc(-c2ccccc2)c2c3c(sc21)CC(C(C)(C)C)CC3 (centres undefined)
IC50 [1]: 21.6 µM
IC50 (HepG2): 10.9 µM
IC50 (HT-29): 20.1 µM
IC50 (A-375 [2]): 8 µM
IC50 (MCF7): > 100 µM
IC50 (NRK-49F): 23.1 µM
inhibition [3]: 41.2%
IC50 [4]: 8.2 µM
IC50 [5]: 21.3 µM
IC50 (A549): 29.6 µM

COc1cc(OC)c2c(=O)[nH]c(-c3cc(C)c(OCCO)c(C)c3)nc2c1 [APABETALONE]
IC50 [1]: 79.7 µM
IC50 (HepG2): 103 µM
IC50 (HT-29): 236 µM
IC50 (L02): > 100 µM
IC50 (A-375 [2]): 241 µM
IC50 (MCF7): > 300 µM
Activity (A-375 [7]): inactive
IC50 (NRK-49F): 42 µM
IC50 [5]: 52 µM
IC50 (A549): 53.1 µM

Cc1sc2c(c1C)C(c1ccc(Cl)cc1)=N[C@@H](CC(=O)OC(C)(C)C)c1nnc(C)n1-2
IC50 [1]: 28.6 µM
IC50 (HepG2): 11.3 µM
IC50 (HT-29): 19.6 µM
IC50 (L02): 54.2 µM
IC50 (A-375 [2]): 7.5 µM
IC50 (MCF7): 38 µM
Activity (A-375 [7]): Active
IC50 (NRK-49F): 21.1 µM
IC50 [5]: 20.4 µM
IC50 (A549): 13.1 µM

Cc1noc(C)c1Cn1c(=O)nc(-c2ccccc2Cl)c2c3c(sc21)CC(C(C)(C)C)CC3 (centres undefined)
IC50 [1]: 11.3 µM
IC50 (HepG2): 30 µM
IC50 (HT-29): 19.2 µM
IC50 (A-375 [2]): 11.1 µM
IC50 (MCF7): 69.2 µM
IC50 (NRK-49F): 17.2 µM
inhibition [3]: 39.5%
IC50 [4]: 1.6 µM
IC50 [5]: 12 µM
IC50 (A549): 16.6 µM

Cc1noc(C)c1Cn1c(=O)nc(-c2ccccc2)c2c3c(sc21)CC(C)(C)CC3
IC50 [1]: > 300 µM
inhibition [6]: 86.6%
inhibition [3]: 44.9%

Cc1noc(C)c1Cn1c(=O)nc(-c2ccc(F)cc2)c2c3c(sc21)CC(C(C)(C)C)CC3 (centres undefined)
IC50 [1]: 17.3 µM
IC50 (HepG2): 63.7 µM
IC50 (HT-29): 10.7 µM
IC50 (A-375 [2]): 14.2 µM
IC50 (MCF7): 33.3 µM
IC50 (NRK-49F): 23.3 µM
inhibition [3]: 33.2%
IC50 [4]: 3.6 µM
IC50 [5]: 14.5 µM
IC50 (A549): 49.9 µM

COc1ccc(-c2nc(=O)n(Cc3c(C)noc3C)c3sc4c(c23)CCN(C(C)C)C4)cc1
IC50 [1]: 101 µM
inhibition [6]: 82.9%
inhibition [3]: 66.6%

Cc1noc(C)c1Cn1c(=O)nc(-c2ccccc2)c2c3c(sc21)CCCC3
IC50 [1]: 114 µM
inhibition [6]: 46.4%
inhibition [3]: 26.2%

Cc1noc(C)c1Cn1c(=O)nc(-c2ccc(Cl)c(Cl)c2)c2c3c(sc21)CC(C(C)(C)C)CC3 (centres undefined)
IC50 [1]: 9.1 µM
IC50 (HepG2): 14.5 µM
IC50 (HT-29): 19.4 µM
IC50 (L02): 33.2 µM
IC50 (A-375 [2]): 4.9 µM
inhibition [8]: Dose-dependent effect
IC50 (MCF7): 16.6 µM
Activity (A-375 [7]): Active
IC50 (NRK-49F): 16 µM
inhibition [3]: 29.9%
inhibition [9]: Dose-dependent effect
IC50 [4]: 0.56 µM
IC50 [5]: 13.6 µM
Ratio IC50 [10]: 3.6
IC50 (A549): 24.5 µM
inhibition [11]: Active
